{
  "source": "paper PMC3064895",
  "about": "(Cancer Chemotherapy and Pharmacology, 2010)",
  "key": {"[1]": {"assay": "Supine blood pressure and heart rate", "assay_type": "in vivo, patients with advanced cancer", "conditions": "for Mean increase from baseline in diastolic BP, individual patient / Mean increase from baseline in systolic BP, individual patient: patient with confirmed PR"}, "[2]": {"assay": "Plasma pharmacokinetics at steady state of sorafenib", "assay_type": "in vivo, patients with advanced cancer", "conditions": "for AUC / Cmax: geometric mean (% CV); for AUC: AUC(0–12), n = 14; for Cmax: C max"}, "[3]": {"assay": "Safety: adverse events by NCI-CTCAE v3.0", "assay_type": "in vivo, patients with advanced cancer", "in_short": "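Patients with advanced cancer took the oral kinase inhibitor at 400 mg bid, continuously, in 28-day cycles. Safety, including laboratory tests, was checked at screening, at baseline and on day 1 of each cycle. Treatment-emergent AEs were graded by NCI-CTCAE v3.0 for incidence, severity, seriousness and drug relationship, and summarized descriptively for all patients with ≥1 dose.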"}, "Efficacy: tumor response": {"assay": "Efficacy: tumor response", "assay_type": "in vivo, patients with advanced cancer", "in_short": "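Adults with advanced cancer took the oral multitargeted kinase inhibitor at 400 mg bid, continuously, in 28-day cycles until progression or intolerance. Tumors were measured at screening and every 2 cycles and assessed locally by RECIST. Patients with ≥1 dose were included; patients were evaluable if radiologically re-evaluated or if they stopped for death or progression before re-evaluation. Descriptive statistics were used, with Kaplan–Meier for PFS.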"}, "[4]": {"conditions": "cited from earlier work; for Incidence of treatment-emergent cardiac ischemia/infarction AEs: final safety analysis"}, "[5]": {"conditions": "observational study by Schmidinger et al.; cited from earlier work"}, "[6]": {"conditions": "over 12-h period, Day 1 of cycle 5"}, "[7]": {"conditions": "human, plasma, oral, 400 mg, plasma, Day 1 of cycle 2, sorafenib 400 mg bid"}, "[8]": {"conditions": "human, plasma, oral, 400 mg, plasma, Day 1 of cycle 5, sorafenib 400 mg bid"}, "[9]": {"conditions": "plasma, Day 1 of cycle 2, sorafenib 400 mg bid"}, "[10]": {"conditions": "plasma, Day 1 of cycle 5, sorafenib 400 mg bid"}, "[11]": {"conditions": "retrospective analysis of 18 studies of sorafenib monotherapy"}},
  "note": "Several values for one entry are separate records, joined by “and”; a condition that tells them apart may be missing. Equal entries are not always repeated. Entries after “also recorded” stand apart in the source; their conditions may differ. Where two headings read alike, the source gives them in different places.",
  "data": [
    {"smiles": "CNC(=O)c1cc(Oc2ccc(NC(=O)Nc3ccc(Cl)c(C(F)(F)F)c3)cc2)ccn1", "note": "[sorafenib]", "values": [
      {"measurement": "Mean (SD) maximal change from baseline in supine diastolic BP", "setting": "[1]; [6]", "result": "22.0 (11.2) mm Hg"},
      {"measurement": "Mean (SD) maximal change from baseline in supine systolic BP", "setting": "[1]; [6]", "result": "24.8 (14.4) mm Hg"},
      {"measurement": "Mean (SD) maximal change from baseline in supine HR", "setting": "[1]; over 12-h period, Day 1 of cycle 5, listed as Sorafenib", "result": "8.3 (6.8) bpm"},
      {"measurement": "Mean increase from baseline in diastolic BP, individual patient", "setting": "[1]; after 1 cycle", "result": 31.0, "unit": "mm Hg"},
      {"measurement": "Mean increase from baseline in systolic BP, individual patient", "setting": "[1]; after 1 cycle", "result": 44.5, "unit": "mm Hg"},
      {"measurement": "Mean increase from baseline in diastolic BP, individual patient", "setting": "[1]; after 4 cycles", "result": 40.8, "unit": "mm Hg"},
      {"measurement": "Mean increase from baseline in systolic BP, individual patient", "setting": "[1]; after 4 cycles", "result": 29.3, "unit": "mm Hg"},
      {"measurement": "Tmax", "setting": "[2]; human, plasma, oral, 400 mg", "result": 2, "unit": "h"},
      {"measurement": "AUC", "setting": "[2]; [7]", "result": 42800, "unit": "ng·h/mL"},
      {"measurement": "AUC", "setting": "[2]; [8]", "result": 36000, "unit": "ng·h/mL"},
      {"measurement": "Cmax", "setting": "[2]; [7]", "result": 5400, "unit": "ng/mL"},
      {"measurement": "Cmax", "setting": "[2]; [8]", "result": 4300, "unit": "ng/mL"},
      {"measurement": "AUCnorm, geometric mean (% CV)", "setting": "[2]; [9]", "result": "7.5 (48.4) kg h/L"},
      {"measurement": "C max,norm, geometric mean (% CV)", "setting": "[2]; [9]", "result": "1.0 (64.9) kg/L"},
      {"measurement": "C trough, geometric mean (% CV)", "setting": "[2]; [9]", "result": "4.1 (73.6) mg/L"},
      {"measurement": "C trough,norm, geometric mean (% CV)", "setting": "[2]; [9]", "result": "0.7 (85.4) kg/L"},
      {"measurement": "AUCnorm, geometric mean (% CV)", "setting": "[2]; [10]", "result": "6.3 (69.8) kg h/L"},
      {"measurement": "C max,norm, geometric mean (% CV)", "setting": "[2]; [10]", "result": "0.8 (72.5) kg/L"},
      {"measurement": "C trough, geometric mean (% CV)", "setting": "[2]; [10]", "result": "3.2 (73.8) mg/L"},
      {"measurement": "C trough,norm, geometric mean (% CV)", "setting": "[2]; [10]", "result": "0.6 (83.8) kg/L"},
      {"measurement": "t max, median (range)", "setting": "[2]; [10]", "result": "2.00 (0–8.05) h"},
      {"measurement": "Relationship between PK parameters (AUC(0–12), C max) and cardiovascular safety parameters (QT/QTc, LVEF, BP, HR)", "setting": "[2]; sorafenib and its main metabolites, any time point, data not shown", "result": "No correlation; also recorded: No relationship was observed"},
      {"measurement": "Alopecia, drug-related, Grade ≥3", "setting": "[3]; N = 53", "result": "0 (0) n (%)"},
      {"measurement": "Alopecia, drug-related, all grades", "setting": "[3]; N = 53", "result": "13 (25) n (%)"},
      {"measurement": "Dermal change, drug-related, Grade ≥3", "setting": "[3]; N = 53", "result": "0 (0) n (%)"},
      {"measurement": "Dermal change, drug-related, all grades", "setting": "[3]; N = 53", "result": "6 (11) n (%)"},
      {"measurement": "Dermatology—other, drug-related, Grade ≥3", "setting": "[3]; N = 53", "result": "1 (2) n (%)"},
      {"measurement": "Dermatology—other, drug-related, all grades", "setting": "[3]; N = 53", "result": "7 (13) n (%)"},
      {"measurement": "Diarrhea, drug-related, Grade ≥3", "setting": "[3]; N = 53", "result": "1 (2) n (%)"},
      {"measurement": "Diarrhea, drug-related, all grades", "setting": "[3]; N = 53", "result": "15 (28) n (%)"},
      {"measurement": "Fatigue, drug-related, Grade ≥3", "setting": "[3]; N = 53", "result": "1 (2) n (%)"},
      {"measurement": "Fatigue, drug-related, all grades", "setting": "[3]; N = 53", "result": "8 (15) n (%)"},
      {"measurement": "Hand-foot skin reaction, drug-related, Grade ≥3", "setting": "[3]; N = 53", "result": "6 (11) n (%)"},
      {"measurement": "Hand-foot skin reaction, drug-related, all grades", "setting": "[3]; N = 53", "result": "16 (30) n (%)"},
      {"measurement": "Hypertension, drug-related, Grade ≥3", "setting": "[3]; N = 53", "result": "1 (2) n (%)"},
      {"measurement": "Hypertension, drug-related, all grades", "setting": "[3]; N = 53", "result": "6 (11) n (%)"},
      {"measurement": "Mucositis, drug-related, Grade ≥3", "setting": "[3]; N = 53", "result": "1 (2) n (%)"},
      {"measurement": "Mucositis, drug-related, all grades", "setting": "[3]; N = 53", "result": "8 (15) n (%)"},
      {"measurement": "Nausea, drug-related, Grade ≥3", "setting": "[3]; N = 53", "result": "0 (0) n (%)"},
      {"measurement": "Nausea, drug-related, all grades", "setting": "[3]; N = 53", "result": "7 (13) n (%)"},
      {"measurement": "Pain, extremity—limb, drug-related, Grade ≥3", "setting": "[3]; N = 53", "result": "0 (0) n (%)"},
      {"measurement": "Pain, extremity—limb, drug-related, all grades", "setting": "[3]; N = 53", "result": "12 (23) n (%)"},
      {"measurement": "Patients discontinued from the study because of AEs", "setting": "[3]; N = 53", "result": "Seven"},
      {"measurement": "Patients with dose reductions", "setting": "[3]; N = 53", "result": 43.4, "unit": "%"},
      {"measurement": "Patients with dose reductions because of treatment-emergent AEs", "setting": "[3]; N = 53", "result": 32.1, "unit": "%"},
      {"measurement": "Patients with drug-related treatment-emergent serious AEs", "setting": "[3]; N = 53", "result": 4, "unit": "%"},
      {"measurement": "Patients with treatment interruptions", "setting": "[3]; N = 53", "result": 75.5, "unit": "%"},
      {"measurement": "Patients with treatment interruptions because of treatment-emergent AEs", "setting": "[3]; N = 53", "result": 43.4, "unit": "%"},
      {"measurement": "Rash/desquamation, drug-related, Grade ≥3", "setting": "[3]; N = 53", "result": "3 (6) n (%)"},
      {"measurement": "Rash/desquamation, drug-related, all grades", "setting": "[3]; N = 53", "result": "20 (38) n (%)"},
      {"measurement": "Sensory neuropathy, drug-related, Grade ≥3", "setting": "[3]; N = 53", "result": "0 (0) n (%)"},
      {"measurement": "Sensory neuropathy, drug-related, all grades", "setting": "[3]; N = 53", "result": "7 (13) n (%)"},
      {"measurement": "Any drug-related adverse event, Grade ≥3", "setting": "[3]; N = 53, sorafenib 400 mg bid", "result": "16 n (%) and 16 (30) n (%)"},
      {"measurement": "Any drug-related adverse event, all grades", "setting": "[3]; N = 53, sorafenib 400 mg bid", "result": "43 n (%) and 43 (81) n (%)"},
      {"measurement": "Deaths during the study or within 30 days of the last dose", "setting": "[3]; all secondary to disease progression, considered unrelated to study drug", "result": "Seven"},
      {"measurement": "Discontinuations because of drug-related AEs", "setting": "[3]; of the patients discontinued because of AEs", "result": 3, "unit": "patients"},
      {"measurement": "PD as best response", "setting": "Efficacy: tumor response; 48 patients evaluable for tumor response, RECIST", "result": 27, "unit": "%"},
      {"measurement": "Patients alive (censored) at time of analysis", "setting": "Efficacy: tumor response; ITT population (n = 53)", "result": 87, "unit": "%"},
      {"measurement": "Patients who had died by the time of analysis", "setting": "Efficacy: tumor response; ITT population (n = 53)", "result": 13, "unit": "%"},
      {"measurement": "Median PFS", "setting": "Efficacy: tumor response; ITT population (n = 53), 95% CI 2.8–6.4 months", "result": 4.1, "unit": "months"},
      {"measurement": "Median overall survival", "setting": "Efficacy: tumor response; ITT population (n = 53), censored data", "result": "not estimable"},
      {"measurement": "Patients reporting cardiac ischemia/infarction AEs", "setting": "[4]; RCC phase III, patients who crossed over from placebo to sorafenib", "result": 1.4, "unit": "%"},
      {"measurement": "Incidence of treatment-emergent cardiac ischemia/infarction AEs", "setting": "[4]; randomized phase III HCC study, placebo […]", "result": 2.7, "unit": "%"},
      {"measurement": "Incidence of treatment-emergent cardiac ischemia/infarction AEs", "setting": "[4]; randomized phase III RCC study, placebo 0.4%", "result": 2.9, "unit": "%"},
      {"measurement": "Overall rate of CHF", "setting": "[4]; [11]", "result": 1.6, "unit": "%"},
      {"measurement": "Overall rate of MI", "setting": "[4]; [11]", "result": 1.5, "unit": "%"},
      {"measurement": "Treatment-emergent hypertension", "setting": "[4]; [11]", "result": 18.6, "unit": "%"},
      {"measurement": "Incidence of ≥10 LVEF(%) reduction", "setting": "[5]", "result": 5, "unit": "%"}
    ]}
  ]
}
